The results in this text go back to ChEMBL document CHEMBL1154645, “Aza-peptidyl Michael acceptor and epoxide inhibitors--potent and selective inhibitors of Schistosoma mansoni and Ixodes ricinus legumains (asparaginyl endopeptidases)” (J Med Chem, 2009).

A short description of assay [1]: Inhibition of Schistosoma mansoni asparaginyl endopeptidase. An outline of the steps:
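Recombinant S. mansoni legumain zymogen expressed in Pichia pastoris and activated before use. Assay buffer was 0.1 M citrate-phosphate with 4 mM DTT at pH 6.8, with under 1% DMSO. The substrate was Cbz-Ala-Ala-[…]-AMC at a final 10 μM, and activity was read as AMC release.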

Another assay deals with T1, Legumain-like protease (Ixodes ricinus, UniProt Q6PRC7).
T1 sequence (Q6PRC7 whole entry): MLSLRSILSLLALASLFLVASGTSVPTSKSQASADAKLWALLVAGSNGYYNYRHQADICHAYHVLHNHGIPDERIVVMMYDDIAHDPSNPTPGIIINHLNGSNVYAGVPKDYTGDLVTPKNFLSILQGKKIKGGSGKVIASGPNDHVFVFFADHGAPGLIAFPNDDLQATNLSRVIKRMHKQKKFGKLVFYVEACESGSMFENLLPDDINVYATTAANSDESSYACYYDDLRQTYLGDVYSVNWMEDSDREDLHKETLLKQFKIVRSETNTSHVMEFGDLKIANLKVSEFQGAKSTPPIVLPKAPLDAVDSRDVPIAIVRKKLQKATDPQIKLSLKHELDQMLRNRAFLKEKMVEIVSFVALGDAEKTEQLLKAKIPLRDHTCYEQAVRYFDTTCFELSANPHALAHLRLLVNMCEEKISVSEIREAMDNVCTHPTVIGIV
Briefly: Inhibition of Ixodes ricinus asparaginyl endopeptidases. The procedure, abridged:
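Recombinant I. ricinus legumain zymogen expressed in Pichia pastoris, then activated. Substrate: Cbz-Ala-Ala-[…]-AMC at 10 μM final, with fluorogenic AMC release as the read-out.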

Molecules are shown by their SMILES.

What is called IC50 is the concentration at which inhibition is half-maximal. `CCOC(=O)/C=C/C(=O)N(CC(N)=O)NC(=O)[C@H](C)NC(=O)[C@@H](C)NC(=O)N1CCNCC1`: the IC50 in assay [1] (read-out: IC50) stood at 300 nM; on Legumain-like protease (read-out: IC50) it was 8.5 nM.
For the compound `C[C@H](NC(=O)[C@@H](C)NC(=O)N1CCOCC1)C(=O)NN(CC(N)=O)C(=O)[C@H]1O[C@H]1C(=O)N(Cc1ccccc1)Cc1ccccc1`, the IC50 result (in assay [1]; at Legumain-like protease) was “Not Active” in each case.
As to `C[C@H](NC(=O)[C@@H](C)NC(=O)N1CCNCC1)C(=O)NN(CC(N)=O)C(=O)/C=C/C(=O)N(Cc1cccc2ccccc12)Cc1cccc2ccccc12` (relative stereo), the figures for the half-maximal inhibitory concentration (IC50) (in assay [1] (read-out: IC50); on Legumain-like protease (read-out: IC50)) were 70 nM and 2.6 nM, respectively.
Taken in the same sequence, the figures for `CC(NC(=O)N1CCOCC1)C(=O)N[C@@H](C)C(=O)NN(CC(N)=O)C(=O)[C@H]1O[C@@H]1C(=O)NCc1cccc2ccccc12` (single isomer, unassigned) were 60 nM and 6 nM.
Taken in the same sequence, the figures for `CC(NC(=O)N1CCCCC1)C(=O)N[C@@H](C)C(=O)NN(CC(N)=O)C(=O)[C@H]1O[C@@H]1C(=O)N(Cc1ccccc1)Cc1ccccc1` (single isomer, unassigned) were 72 nM and 12 nM.
As to `C[C@H](NC(=O)N1CCOCC1)C(=O)NN(CC(N)=O)C(=O)/C=C/C(=O)NCCCc1ccccc1`, the IC50 in assay [1] (read-out: IC50) is over 2000 nM; against Legumain-like protease it was “Not Active”.
Regarding `CC(C)(C)OC(=O)NN(CC(N)=O)C(=O)/C=C/C(=O)NCC1CCCCC1`, the IC50 result (in assay [1]; at Legumain-like protease) was “Not Active” in each case.
On to `CCOC(=O)[C@H]1O[C@@H]1C(=O)N(CC(N)=O)NC(=O)[C@H](C)NC(=O)C(C)NC(=O)N1CCCCC1` (single isomer, unassigned), for which the IC50 in assay [1] (read-out: IC50) amounted to 220 nM; on Legumain-like protease (read-out: IC50) it was 30 nM.
As to `C[C@H](NC(=O)N1CCOCC1)C(=O)NN(CC(N)=O)C(=O)CCc1ccccc1`, the IC50 entry (in assay [1]; at Legumain-like protease) was “Not Active” in each case.
For the compound `C[C@H](NC(=O)[C@H](C)NC(=O)N1CCCCC1)C(=O)NN(CC(N)=O)C(=O)/C=C/C(=O)N(Cc1ccccc1)Cc1ccccc1`, the IC50 in assay [1] (read-out: IC50) amounted to 80 nM; at Legumain-like protease (read-out: IC50) it was 17 nM.
With `CCOC(=O)/C=C/C(=O)N(CC(N)=O)NC(=O)OC(C)(C)C`, the half-inhibitory concentration (IC50) in assay [1] (read-out: IC50) was over 2000 nM; on Legumain-like protease (read-out: IC50) it was 750 nM.
Regarding `C[C@H](NC(=O)[C@@H](C)NC(=O)N1CCOCC1)C(=O)NN(CC(N)=O)C(=O)/C=C/C(=O)N(Cc1cccc2ccccc12)Cc1cccc2ccccc12`, the IC50 worked out at 45 nM in assay [1] (read-out: IC50) and 3.3 nM at Legumain-like protease (read-out: IC50).
Taken in the same sequence, the figures for `C[C@H](NC(=O)N1CCN(C(=O)OCc2ccccc2)CC1)C(=O)NN(CC(N)=O)C(=O)/C=C/C(=O)N1CCc2ccccc2C1` were 750 nM and 800 nM.
Turning to `C=C/C=C(\C)CNC(=O)N(CC(N)=O)NC(=O)[C@H](C)NC(=O)N1CCN(C(=O)OCc2ccccc2)CC1`, the IC50 result (in assay [1]; against Legumain-like protease) was “Not Active” throughout.
As to `C[C@H](NC(=O)[C@@H](C)NC(=O)N1CCN(C(=O)OC(C)(C)C)CC1)C(=O)NN(CC(N)=O)C(=O)/C=C/C(=O)N(C)Cc1cccc2ccccc12`, the IC50 in assay [1] (read-out: IC50) worked out at 58 nM; on Legumain-like protease (read-out: IC50) it was 20 nM.
As to `CC(NC(=O)N1CCCCC1)C(=O)N[C@@H](C)C(=O)NN(CC(N)=O)C(=O)[C@H]1O[C@@H]1C(=O)NCc1cccc2ccccc12` (single isomer, unassigned), the values for the IC50 (in assay [1] (read-out: IC50); on Legumain-like protease (read-out: IC50)) were 160 nM and 8.5 nM, respectively.
Consider `CC(NC(=O)N1CCNCC1)C(=O)N[C@@H](C)C(=O)NN(CC(N)=O)C(=O)[C@H]1O[C@@H]1C(=O)N(Cc1ccccc1)Cc1ccccc1` (single isomer, unassigned), for which the IC50 in assay [1] (read-out: IC50) came to 150 nM; on Legumain-like protease (read-out: IC50), 11 nM.
Regarding `C[C@H](NC(=O)N1CCCCC1)C(=O)NN(CC(N)=O)C(=O)/C=C/C(=O)N1CCc2ccccc2C1`, the IC50 in assay [1] (read-out: IC50) worked out at 600 nM; on Legumain-like protease (read-out: IC50) it was 150 nM.
On the same counts, the results for `C[C@H](NC(=O)[C@@H](C)NC(=O)N1CCN(C(=O)OC(C)(C)C)CC1)C(=O)NN(CC(N)=O)C(=O)/C=C/C(=O)OCc1ccccc1` are 45 nM and 7.5 nM.
On the same counts, the results for `COc1ccc(CNC(=O)/C=C/C(=O)N(CC(N)=O)NC(=O)[C@H](C)NC(=O)N2CCOCC2)cc1OC` are over 2000 nM and over 2000 nM.
Taken in the same sequence, the figures for `CCOC(=O)/C=C/C(=O)N(CC(N)=O)NC(=O)[C@H](C)NC(=O)[C@@H](C)NC(=O)N1CCOCC1` were 101 nM and 0.23 nM.
Consider `C[C@H](NC(=O)[C@@H](C)NC(=O)N1CCN(C(=O)OCc2ccccc2)CC1)C(=O)NN(CC(N)=O)C(=O)/C=C/C(=O)N(C)Cc1cccc2ccccc12`, for which the IC50 in assay [1] (read-out: IC50) came out at 70 nM; on Legumain-like protease (read-out: IC50), 0.35 nM.
On the same counts, the results for `CCOC(=O)/C=C/C(=O)N(CC(N)=O)NC(=O)[C@H](C)NC(=O)[C@@H](C)NC(=O)N1CCCCC1` are 80 nM and 15 nM.
For `CC(C)(C)OC(=O)NN(CC(N)=O)C(=O)/C=C/C(=O)NCc1ccccc1`, the IC50 entry (in assay [1]; at Legumain-like protease) was “Not Active” each time.
For `C[C@H](NC(=O)N1CCN(C(=O)OCc2ccccc2)CC1)C(=O)NN(CC(N)=O)C(=O)/C=C/C(=O)N1CCCc2ccccc21`, the IC50 in assay [1] (read-out: IC50) came out at 750 nM; on Legumain-like protease (read-out: IC50), 850 nM.
With `C[C@H](NC(=O)[C@@H](C)NC(=O)N1CCCCC1)C(=O)NN(CC(N)=O)C(=O)/C=C/C(=O)NCCc1ccccc1`, the IC50 was determined as 750 nM in assay [1] (read-out: IC50) and 400 nM on Legumain-like protease (read-out: IC50).
Consider `C[C@H](NC(=O)[C@@H](C)NC(=O)N1CCN(C(=O)OCc2ccccc2)CC1)C(=O)NN(CC(N)=O)C(=O)/C=C/C(=O)N(Cc1cccc2ccccc12)Cc1cccc2ccccc12`, for which the IC50 in assay [1] (read-out: IC50) was 50 nM; at Legumain-like protease (read-out: IC50), 0.37 nM.
On the same counts, the results for `CCOC(=O)/C=C/C(=O)N(CC(N)=O)NC(=O)[C@@H](NC(=O)[C@@H](C)NC(=O)OCc1ccccc1)C(C)C` are 100 nM and 65 nM.
For the compound `CC(C)[C@H](NC(=O)[C@@H](C)NC(=O)OCc1ccccc1)C(=O)NN(CC(N)=O)C(=O)/C=C/C(=O)NCc1cccc2ccccc12`, the IC50 was found to be 1050 nM in assay [1] (read-out: IC50) and 350 nM at Legumain-like protease (read-out: IC50).
Regarding `C[C@H](NC(=O)N1CCOCC1)C(=O)NN(CC(N)=O)C(=O)/C=C/C(=O)N1CCc2ccccc2C1`, the IC50 was 750 nM in assay [1] (read-out: IC50) and 600 nM on Legumain-like protease (read-out: IC50).
On the same counts, the results for `CC(C)[C@H](NC(=O)[C@@H](C)NC(=O)OCc1ccccc1)C(=O)NN(CC(N)=O)C(=O)/C=C/C(=O)N1CCCc2ccccc21` are 138 nM and 13 nM.
Take `C[C@H](NC(=O)[C@@H](C)NC(=O)N1CCN(C(=O)OC(C)(C)C)CC1)C(=O)NN(CC(N)=O)C(=O)/C=C/C(=O)N(Cc1ccccc1)Cc1ccccc1`: the IC50 in assay [1] (read-out: IC50) turned out to be 45 nM; at Legumain-like protease (read-out: IC50), 30 nM.
Take `C[C@H](NC(=O)[C@@H](C)NC(=O)N1CCNCC1)C(=O)NN(CC(N)=O)C(=O)/C=C/C(=O)OCc1ccccc1`: the IC50 in assay [1] (read-out: IC50) is 250 nM; on Legumain-like protease (read-out: IC50) it was 13 nM.
Regarding `C[C@H](NC(=O)[C@@H](C)NC(=O)N1CCOCC1)C(=O)NN(CC(N)=O)C(=O)/C=C/C(=O)N1CCc2ccccc2C1`, the IC50 in assay [1] (read-out: IC50) is 103 nM; on Legumain-like protease (read-out: IC50), 65 nM.
As for `CC(NC(=O)N1CCOCC1)C(=O)N[C@@H](C)C(=O)NN(CC(N)=O)C(=O)[C@H]1O[C@@H]1C(=O)N(Cc1ccccc1)Cc1ccccc1` (single isomer, unassigned), the IC50 in assay [1] (read-out: IC50) was determined as 90 nM; at Legumain-like protease (read-out: IC50) it was 1.7 nM.
On to `C[C@H](NC(=O)[C@@H](C)NC(=O)N1CCNCC1)C(=O)NN(CC(N)=O)C(=O)/C=C/C(=O)N(Cc1ccccc1)Cc1ccccc1`, for which the IC50 in assay [1] (read-out: IC50) amounted to 90 nM; on Legumain-like protease (read-out: IC50), 31 nM.
For the compound `CC(NC(=O)N1CCN(C(=O)OC(C)(C)C)CC1)C(=O)N[C@@H](C)C(=O)NN(CC(N)=O)C(=O)[C@H]1O[C@@H]1C(=O)N(Cc1ccccc1)Cc1ccccc1` (single isomer, unassigned), the figures for the IC50 (in assay [1] (read-out: IC50); on Legumain-like protease (read-out: IC50)) were 80 nM and 270 nM, respectively.
Taken in the same sequence, the figures for `CCOC(=O)/C=C/C(=O)N(CC(N)=O)NC(=O)[C@H](C)NC(=O)[C@@H](C)NC(=O)N1CCN(C(=O)OC(C)(C)C)CC1` were 80 nM and 8.5 nM.
Taken in the same sequence, the figures for `CCOC(=O)/C=C/C(=O)N(CC(N)=O)NC(=O)[C@@H](NC(=O)[C@@H](C)NC(=O)OCc1ccccc1)[C@@H](C)CC` were 280 nM and 0.52 nM.
As to `C[C@H](NC(=O)N1CCCCC1)C(=O)NN(CC(N)=O)C(=O)Nc1ccccc1Oc1ccccc1`, the IC50 result (in assay [1]; at Legumain-like protease) was “Not Active” in each case.
On to `C[C@H](NC(=O)[C@H](C)NC(=O)N1CCOCC1)C(=O)NN(CC(N)=O)C(=O)OCc1ccccc1`, for which the IC50 entry (in assay [1]; against Legumain-like protease) was “Not Active” in each case.
Turning to `CC(C)(C)OC(=O)NN(CC(N)=O)C(=O)/C=C/C(=O)NCCCc1ccccc1`, the IC50 result (in assay [1]; against Legumain-like protease) was “Not Active” throughout.
With `C[C@H](NC(=O)[C@@H](C)NC(=O)N1CCN(C(=O)OC(C)(C)C)CC1)C(=O)NN(CC(N)=O)C(=O)/C=C/C(=O)N(Cc1cccc2ccccc12)Cc1cccc2ccccc12`, the IC50 in assay [1] (read-out: IC50) stood at 68 nM; on Legumain-like protease (read-out: IC50) it was 5 nM.
Consider `CCOC(=O)/C=C/C(=O)N(CC(N)=O)NC(=O)[C@H](C)NC(=O)[C@@H](C)NC(=O)N1CCN(C(=O)OCc2ccccc2)CC1`, for which the IC50 on Legumain-like protease (read-out: IC50) is 0.14 nM.
